Measured values gathered from unrelated publications.
Protocols differ between the studies behind these lines.
CDK1 with cyclin E: Cyclin-dependent kinase 1, with cyclin E (CDK1, Homo sapiens, UniProt P06493)
CDK1 with cyclin B: Cyclin-dependent kinase 1, with cyclin B (CDK1, Homo sapiens, UniProt P06493)
CDK1: Cyclin-dependent kinase 1 (CDK1, Homo sapiens, UniProt P06493)
CDK1 with cyclin A: Cyclin-dependent kinase 1, with cyclin A (CDK1, Homo sapiens, UniProt P06493)

| Structure (SMILES) | target | assay | setting | measurement | value |
| --- | --- | --- | --- | --- | --- |
| O=C(Nc1cnn(-c2csc(C(=O)NC3COC3)c2)c1)Nc1ccccc1Cl | CDK1 with cyclin E | enzyme activity, inhibitor | 5 µM | remaining activity | 94.7% |
| Cc1ccc(C(=O)NCc2ccsc2)cc1C#Cc1cn(C(C)C)c2ncnc(N)c12 | CDK1 with cyclin B | enzyme activity, inhibitor | 1 µM | activity vs control | 100% |
| COc1cc2ncnc(Nc3ccc(Oc4ccccc4)cc3C)c2cc1OC | CDK1 with cyclin B | enzyme activity, inhibitor | 1 µM | inhibition | 3% |
| Nc1nc(Nc2ccc(S(N)(=O)=O)cc2)nn1C(=O)c1c(F)cccc1F | CDK1 with cyclin B | cell-free assay | 0.5 µM | remaining signal | 5.65% |
| CSc1nc(C)c(-c2ccnc(Nc3ccc(N4CCOCC4)cc3)c2)[nH]1 | CDK1 | enzyme activity, inhibitor | 10 µM | inhibition | 62% |
| Cc1ccc(NC(=O)c2ccc(C)c(C(F)(F)F)c2)cc1C#Cc1nn(C2CCC(O)CC2)c2ncnc(N)c12 (stereo not drawn) | CDK1 with cyclin B | cell-free assay | 10 µM | remaining signal | 104% |
| Cc1ccc(Nc2nccc(N(C)c3ccc4c(C)n(C)nc4c3)n2)cc1S(N)(=O)=O | CDK1 with cyclin B | enzyme activity, inhibitor | 0.3 µM | inhibition | 14% |
| O=C1NC(=O)c2cc(Nc3ccc(F)cc3)c(Nc3ccc(F)cc3)cc21 | CDK1 with cyclin B | cell-free assay | 0.5 µM | remaining signal | 103% |
| CCOc1cc(-c2nncn2C)ccc1Nc1ncc2cc(C)nc(NCC(C)(C)C)c2n1 | CDK1 with cyclin B | enzyme activity, inhibitor, FRET | 1 µM | inhibition | 30% |
| COc1cccc2c(NCc3ccccc3)nc(-n3c(N)nc4ccccc43)nc12 | CDK1 | target engagement in cells, inhibitor, chemoproteomics | 20 mM | inhibition | -2.6% |
| CC(C)(O)[C@H]1CC[C@H](Nc2ccc3ncc(-c4cccc(C(F)(F)F)c4)n3n2)CC1 | CDK1 with cyclin A | enzyme activity, inhibitor | 1 µM | remaining activity | 95.4% |
| Cc1sc(C(=O)NC2COC2)cc1-n1cc(NC(=O)Nc2c(F)cccc2Cl)cn1 | CDK1 with cyclin B | enzyme activity, inhibitor | 10 µM | remaining activity | 92.7% |
| N#CCCc1ccc2c(c1)-c1[nH]c3ccc([N+](=O)[O-])cc3c1CC(=O)N2 | CDK1 with cyclin B | cell-free assay | 0.5 µM | remaining signal | 9.89% |
| CC(C)(C)c1nc(-c2cccc(NS(=O)(=O)c3c(F)cccc3F)c2F)c(-c2ccnc(N)n2)s1 | Cyclin-dependent kinase 1, with cyclin E1 (CDK1, Homo sapiens, UniProt P06493) | enzyme activity, inhibitor, radiometric | 1 µM | remaining activity | 57% |
| CC(C)[C@H](CO)Nc1nc(Nc2cccc(Cl)c2)c2ncn(C(C)C)c2n1 | CDK1 with cyclin A | cell-free assay | 0.5 µM | remaining signal | 31.7% |
| O=C(Nc1cnn(-c2csc(C(=O)NC3COC3)c2)c1)Nc1c(F)cccc1Cl | CDK1 with cyclin E | enzyme activity, inhibitor | 5 µM | remaining activity | 98.4% |
| CC(C)n1cnc2c(Nc3cccc(Cl)c3)nc(NCCO)nc21 | CDK1 with cyclin B | cell-free assay | 0.5 µM | remaining signal | 46.6% |
| CNC(=O)c1cc(Oc2ccc(NC(=O)Nc3ccc(Cl)c(C(F)(F)F)c3)cc2)ccn1 | CDK1 with cyclin B | enzyme activity, inhibitor | 10 µM | inhibition | 10% |
| CC(C)(C)c1nc2c(s1)c1nc(N)ncc1c1ccc(NS(=O)(=O)c3c(F)cccc3F)c(F)c12 | Cyclin-dependent kinase 1, with cyclin A2 (CDK1, Homo sapiens, UniProt P06493) | enzyme activity, inhibitor, radiometric | 1 µM | remaining activity | 100% |
| COc1cc(OC)c(C=C2C(O)=Nc3ccccc32)c(OC)c1 | CDK1 with cyclin B | cell-free assay | 0.5 µM | remaining signal | 83% |
| COc1cc(Cl)c(C(=O)N[C@@H](CN[C@H]2CC[C@@H](N)CC2)Cc2ccc(C#N)cc2)cc1-c1ccc(CN[C@H](C)c2ccc(C)cc2)o1 | CDK1 with cyclin B | enzyme activity, inhibitor | 1 µM | remaining activity | 95% |
